Test results published in ChEMBL document CHEMBL3600351, “Exploiting translational stalling peptides in an effort to extend azithromycin interaction within the prokaryotic ribosome nascent peptide exit tunnel” (Bioorg Med Chem, 2015).
Converted amounts (≈) assume the structure as drawn. The source made the active and inactive calls. No cut-off for these calls is given here.

Columns and labels:
Staphylococcus aureus [1] = test: Antibacterial activity against Staphylococcus aureus ATCC 29213 assessed as inhibition of bacterial growth after 18 hrs in presence of 50% bovine serum by liquid microdilution method; type: functional; conditions: ATCC 29213, 18 h
Method in brief: (§1)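 S. aureus ATCC 29213 overnight culture (37 °C) diluted 1:1000 in 50% bovine serum/broth and run by liquid microdilution. Growth was taken from OD600 change over 18 h at 37 °C to give MIC50, in triplicate against a vehicle control. The enhancement ratio is MIC50 without serum divided by MIC50 with serum.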

[2] = Inhibition of ribosome nascent peptide exit tunnel in Escherichia coli S30 extract assessed as inhibition of prokaryotic translation in presence of amino acids incubated for 20 mins by luciferase reporter gene assay
Method in brief: (§2)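 E. coli S30 cell-free extract with all amino acids, preincubated with compound for 20 min at room temperature. Luciferase control template added, translation run 60 min at 37 °C, then stopped by 5 min on ice. Luminescence was read after luciferin addition. IC50 from nonlinear fit, triplicate, normalized to vehicle control.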

Staphylococcus aureus [3] = test: Ratio of MIC50 for Staphylococcus aureus ATCC 29213 in absence of 50% bovine serum to MIC50 for Staphylococcus aureus ATCC29213 in presence of 50% bovine serum; type: functional; method in brief: as §1
Escherichia coli [4] = test: Antibacterial activity against Escherichia coli ATCC 27856 assessed as inhibition of bacterial growth after 18 hrs by liquid microdilution method; type: functional
Method in brief: (§3)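 Liquid microdilution. Overnight 37 °C cultures, E. coli ATCC 27856 in LB and S. aureus ATCC 29213 in TSB, diluted 1:1000 in the same medium and exposed to compound. Growth was taken from OD600 before and after 18 h at 37 °C. MIC50 is the read-out. Triplicate, normalized to an internal vehicle control.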

[5] = Binding affinity to ribosome nascent peptide exit tunnel in rabbit reticulocyte extract assessed as inhibition of eukaryotic translation in presence of amino acids incubated for 20 mins by luciferase reporter gene assay; design: species or system Oryctolagus cuniculus
Method in brief: as §2, with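 “Nuclease-treated rabbit reticulocyte lysate” for “E. coli S30 cell-free extract”, “90” for “60”, “30” for “37”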

Staphylococcus aureus [6] = test: Antibacterial activity against Erm+ methicillin-resistant Staphylococcus aureus ATCC 33591 assessed as inhibition of bacterial growth after 18 hrs by liquid microdilution method; type: functional
Method in brief: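 MRSA grown overnight at 37 °C in Nutrient broth, diluted 1:1000 in the same medium, then plated with the compounds. Growth was judged by comparing OD600 before and after 18 h at 37 °C. MIC50 was taken by liquid microdilution. Vancomycin was the positive control. Each compound was run in triplicate and standardized against an internal vehicle control.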

Staphylococcus aureus [7] = test: Antibacterial activity against Staphylococcus aureus ATCC 29213 assessed as inhibition of bacterial growth after 18 hrs by liquid microdilution method; type: functional; conditions: ATCC 29213, 18 h; method in brief: as §3
Escherichia coli [8] = test: Inhibition of ribosome nascent peptide exit tunnel in Escherichia coli S30 extract assessed as inhibition of prokaryotic translation in presence of amino acids incubated for 20 mins by luciferase reporter gene assay relative to azithromycin

| SMILES | MIC50 (Staphylococcus aureus [1]) | IC50 [2] | Ratio (Staphylococcus aureus [3]) | MIC50 (Escherichia coli [4]; ATCC 27856, 18 h) | IC50 [5] | MIC50 (Staphylococcus aureus [6]) | MIC50 (Staphylococcus aureus [7]) | MIC50 (Escherichia coli [4]) | fold change (FC) (Escherichia coli [8]) |
| --- | --- | --- | --- | --- | --- | --- | --- | --- | --- |
| CC[C@H]1OC(=O)[C@H](C)[C@@H](O[C@H]2C[C@@](C)(OC)[C@@H](O)[C@H](C)O2)[C@H](C)[C@@H](O[C@@H]2O[C@H](C)C[C@H](N(C)C)[C@H]2O)[C@](C)(O)C[C@@H](C)CN(Cc2ccc(-c3cn(CCn4ccc5cc(F)ccc54)nn3)cc2)[C@H](C)[C@@H](O)[C@]1(C)O | 0.78 µg/mL | 463 nM | 2 | 64 µg/mL (≈ 60.8 µM) | > 250000 nM | inactive | 1.56 µg/mL (≈ 1.48 µM) |  |  |
| CC[C@H]1OC(=O)[C@H](C)[C@@H](O[C@H]2C[C@@](C)(OC)[C@@H](O)[C@H](C)O2)[C@H](C)[C@@H](O[C@@H]2O[C@H](C)C[C@H](N(C)C)[C@H]2O)[C@](C)(O)C[C@@H](C)CN(Cc2ccc(-c3cn(CCn4ccc5cc(OC)ccc54)nn3)cc2)[C@H](C)[C@@H](O)[C@]1(C)O | 0.78 µg/mL | 504 nM | 2 |  | > 250000 nM | inactive | 1.56 µg/mL (≈ 1.46 µM) | inactive |  |
| CC[C@H]1OC(=O)[C@H](C)[C@@H](O[C@H]2C[C@@](C)(OC)[C@@H](O)[C@H](C)O2)[C@H](C)[C@@H](O[C@@H]2O[C@H](C)C[C@H](N(C)C)[C@H]2O)[C@](C)(O)C[C@@H](C)CN(Cc2ccc(-c3cn(CCn4ccc5ccccc54)nn3)cc2)[C@H](C)[C@@H](O)[C@]1(C)O | 0.63 µg/mL | 197 nM | 2.5 | 64 µg/mL (≈ 61.8 µM) | > 250000 nM | inactive | 1.56 µg/mL (≈ 1.51 µM) |  |  |
| CC[C@H]1OC(=O)[C@H](C)[C@@H](O[C@H]2C[C@@](C)(OC)[C@@H](O)[C@H](C)O2)[C@H](C)[C@@H](O[C@@H]2O[C@H](C)C[C@H](N(C)C)[C@H]2O)[C@](C)(O)C[C@@H](C)CN(Cc2ccc(-c3cn(CCc4cn(C)c5ccccc45)nn3)cc2)[C@H](C)[C@@H](O)[C@]1(C)O | 1.56 µg/mL | 641 nM | 4 | 128 µg/mL (≈ 122 µM) | > 250000 nM | inactive | 6.25 µg/mL (≈ 5.96 µM) |  |  |
| CC[C@H]1OC(=O)[C@H](C)[C@@H](O[C@H]2C[C@@](C)(OC)[C@@H](O)[C@H](C)O2)[C@H](C)[C@@H](O[C@@H]2O[C@H](C)C[C@H](N(C)C)[C@H]2O)[C@](C)(O)C[C@@H](C)CN(Cc2ccc(-c3cn(CCc4c[nH]c5ccccc45)nn3)cc2)[C@H](C)[C@@H](O)[C@]1(C)O | 1.56 µg/mL | 120 nM | 2 |  | > 250000 nM | inactive | 3.13 µg/mL (≈ 3.02 µM) | inactive |  |
| CC[C@H]1OC(=O)[C@H](C)[C@@H](O[C@H]2C[C@@](C)(OC)[C@@H](O)[C@H](C)O2)[C@H](C)[C@@H](O[C@@H]2O[C@H](C)C[C@H](N(C)C)[C@H]2O)[C@](C)(O)C[C@@H](C)CN(CCCCc2cn(CCn3ccc4cc(F)ccc43)nn2)[C@H](C)[C@@H](O)[C@]1(C)O | 0.31 µg/mL | 646 nM | 5 | 16 µg/mL (≈ 15.7 µM) | > 250000 nM | inactive | 1.56 µg/mL (≈ 1.53 µM) |  |  |
| CC[C@H]1OC(=O)[C@H](C)[C@@H](O[C@H]2C[C@@](C)(OC)[C@@H](O)[C@H](C)O2)[C@H](C)[C@@H](O[C@@H]2O[C@H](C)C[C@H](N(C)C)[C@H]2O)[C@](C)(O)C[C@@H](C)CN(CCCCc2cn(CCn3ccc4ccccc43)nn2)[C@H](C)[C@@H](O)[C@]1(C)O | 0.16 µg/mL | 128 nM | 10 | 64 µg/mL (≈ 63.9 µM) | > 250000 nM | inactive | 1.56 µg/mL (≈ 1.56 µM) |  | 2.3 |
| CC[C@H]1OC(=O)[C@H](C)[C@@H](O[C@H]2C[C@@](C)(OC)[C@@H](O)[C@H](C)O2)[C@H](C)[C@@H](O[C@@H]2O[C@H](C)C[C@H](N(C)C)[C@H]2O)[C@](C)(O)C[C@@H](C)CN(CCCCc2cn(CCc3c[nH]c4ccc(Cl)cc34)nn2)[C@H](C)[C@@H](O)[C@]1(C)O | 0.16 µg/mL | 880 nM | 5 | 32 µg/mL (≈ 30.9 µM) | > 250000 nM | inactive | 0.78 µg/mL (≈ 0.753 µM) |  |  |
| CC[C@H]1OC(=O)[C@H](C)[C@@H](O[C@H]2C[C@@](C)(OC)[C@@H](O)[C@H](C)O2)[C@H](C)[C@@H](O[C@@H]2O[C@H](C)C[C@H](N(C)C)[C@H]2O)[C@](C)(O)C[C@@H](C)CN(C)[C@H](C)[C@@H](O)[C@]1(C)O [AZITHROMYCIN] | 0.13 µg/mL | 292 nM | 6 | 4 µg/mL (≈ 5.34 µM) | > 250000 nM | inactive | 0.78 µg/mL (≈ 1.04 µM) |  |  |
| CC[C@H]1OC(=O)[C@H](C)[C@@H](O[C@H]2C[C@@](C)(OC)[C@@H](O)[C@H](C)O2)[C@H](C)[C@@H](O[C@@H]2O[C@H](C)C[C@H](N(C)C)[C@H]2O)[C@](C)(O)C[C@@H](C)CN(Cc2ccc(-c3cn(CCc4c[nH]c5ccc(F)cc45)nn3)cc2)[C@H](C)[C@@H](O)[C@]1(C)O | 1.56 µg/mL | 2030 nM | 2 |  | > 250000 nM | inactive | 3.13 µg/mL (≈ 2.97 µM) | inactive |  |
| CC[C@H]1OC(=O)[C@H](C)[C@@H](O[C@H]2C[C@@](C)(OC)[C@@H](O)[C@H](C)O2)[C@H](C)[C@@H](O[C@@H]2O[C@H](C)C[C@H](N(C)C)[C@H]2O)[C@](C)(O)C[C@@H](C)CN(Cc2ccc(-c3cn(CCN4CCc5ccccc54)nn3)cc2)[C@H](C)[C@@H](O)[C@]1(C)O | 0.78 µg/mL | 555 nM | 2 | 64 µg/mL (≈ 61.7 µM) | > 250000 nM | inactive | 1.56 µg/mL (≈ 1.5 µM) |  |  |
| CC[C@H]1OC(=O)[C@H](C)[C@@H](O[C@H]2C[C@@](C)(OC)[C@@H](O)[C@H](C)O2)[C@H](C)[C@@H](O[C@@H]2O[C@H](C)C[C@H](N(C)C)[C@H]2O)[C@](C)(O)C[C@@H](C)CN(CCCCc2cn(CCc3cn(C)c4ccccc34)nn2)[C@H](C)[C@@H](O)[C@]1(C)O | 0.16 µg/mL | 227 nM | 10 | 128 µg/mL (≈ 126 µM) | > 250000 nM | inactive | 1.56 µg/mL (≈ 1.54 µM) |  |  |
| CC[C@H]1OC(=O)[C@H](C)[C@@H](O[C@H]2C[C@@](C)(OC)[C@@H](O)[C@H](C)O2)[C@H](C)[C@@H](O[C@@H]2O[C@H](C)C[C@H](N(C)C)[C@H]2O)[C@](C)(O)C[C@@H](C)CN(CCCCc2cn(CCn3ccc4cc([N+](=O)[O-])ccc43)nn2)[C@H](C)[C@@H](O)[C@]1(C)O | 0.63 µg/mL | 811 nM | 2.5 | 16 µg/mL (≈ 15.3 µM) | > 250000 nM | inactive | 1.56 µg/mL (≈ 1.49 µM) |  |  |
| CC[C@H]1OC(=O)[C@H](C)[C@@H](O[C@H]2C[C@@](C)(OC)[C@@H](O)[C@H](C)O2)[C@H](C)[C@@H](O[C@@H]2O[C@H](C)C[C@H](N(C)C)[C@H]2O)[C@](C)(O)C[C@@H](C)CN(CCCCc2cn(CCN3CCc4ccccc43)nn2)[C@H](C)[C@@H](O)[C@]1(C)O | 0.16 µg/mL | 147 nM | 10 | 4 µg/mL (≈ 3.99 µM) | > 250000 nM | inactive | 1.56 µg/mL (≈ 1.55 µM) |  |  |
| CC[C@H]1OC(=O)[C@H](C)[C@@H](O[C@H]2C[C@@](C)(OC)[C@@H](O)[C@H](C)O2)[C@H](C)[C@@H](O[C@@H]2O[C@H](C)C[C@H](N(C)C)[C@H]2O)[C@](C)(O)C[C@@H](C)CN(CCCCc2cn(CCn3ccc4cc(OC)ccc43)nn2)[C@H](C)[C@@H](O)[C@]1(C)O | 0.16 µg/mL | 238 nM | 10 | 16 µg/mL (≈ 15.5 µM) | > 250000 nM | inactive | 1.56 µg/mL (≈ 1.51 µM) |  |  |
| CC[C@H]1OC(=O)[C@H](C)[C@@H](O[C@H]2C[C@@](C)(OC)[C@@H](O)[C@H](C)O2)[C@H](C)[C@@H](O[C@@H]2O[C@H](C)C[C@H](N(C)C)[C@H]2O)[C@](C)(O)C[C@@H](C)CN(Cc2ccc(-c3cn(CCn4ccc5cc([N+](=O)[O-])ccc54)nn3)cc2)[C@H](C)[C@@H](O)[C@]1(C)O | 0.39 µg/mL | 442 nM | 4 | 128 µg/mL (≈ 118 µM) | > 250000 nM | inactive | 1.56 µg/mL (≈ 1.44 µM) |  |  |
